Measured values reported in ChEMBL document CHEMBL4825665, “Effective degradation of EGFRL858R+T790M mutant proteins by CRBN-based PROTACs through both proteosome and autophagy/lysosome degradation systems” (Eur J Med Chem, 2021).
pIC50: −log10 of the molar value. Active and inactive are the calls of the source. No cut-off for these calls is given here.

Tests used:
[1] = test system: NCI-H1975; assay: Antiproliferative activity against human NCI-H1975 cells assessed as inhibition of cell growth measured after 72 hrs by CCK-8 assay; type: functional, cell-based; conditions: NCI-H1975, 72 h
How it was run: (§1)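 Cells seeded at 3000 cells/well in 96-well plates and treated with graded compound concentrations one day later for 72 h. CCK-8 was added for 1–4 h and absorbance read at 450 nm. Lung cancer lines were kept in RPMI 1640 with 10% fetal calf serum at 37 °C and 5% CO₂.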

[2] = test system: A549; assay: Antiproliferative activity against human A549 cells assessed as inhibition of cell growth measured after 72 hrs by CCK-8 assay; type: functional, cell-based; conditions: A549, 72 h; how it was run: as §1
[3] = test system: BJ; assay: Cytotoxicity against human BJ cells assessed as inhibition of cell growth measured after 72 hrs by CCK-8 assay; type: cell-based; how it was run: as §1
[4] = test system: Protein cereblon/Epidermal growth factor receptor (Homo sapiens), P00533+Q96SW2 [L858R,T790M]; assay: Protac activity at CRBN/EGFR L858R/T790M mutant in human NCI-H1975 cells assessed as induction of EGFR degradation measured after 16 hrs by Western blot assay; type: cell-based
How it was run: (§2)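 Cells seeded at 1-3X10^5/well and treated one day later with compounds at the concentrations and times given. Lysed in RIPA buffer with protease inhibitors. 15 µg protein run on 8% SDS-PAGE, transferred to nitrocellulose, probed for EGFR or phospho-EGFR, ECL detection. Lung lines kept in RPMI 1640 with 10% fetal calf serum, 37 °C, 5% CO2. DC50 is an estimated value. Repeated more than 3 times.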

[5] = target: T1, Protein cereblon/Epidermal growth factor receptor (Homo sapiens, UniProt P00533+Q96SW2); assay: Protac activity at CRBN/EGFR in human PC-9 cells assessed as induction of EGFR degradation by Western blot assay; type: cell-based
[6] = target: T1, Protein cereblon/Epidermal growth factor receptor; assay: Protac activity at CRBN/EGFR in human A549 cells assessed as induction of EGFR degradation by Western blot assay; type: cell-based
[7] = target: T1, Protein cereblon/Epidermal growth factor receptor; assay: Protac activity at CRBN/EGFR in mouse BaF3 cells assessed as induction of EGFR degradation by Western blot assay; type: cell-based
[8] = test system: Protein cereblon/Epidermal growth factor receptor (Homo sapiens), P00533+Q96SW2 [UNDEFINED MUTATION]; assay: Protac activity at CRBN/EGFR exon 19 deletion mutant in human PC-9 cells assessed as induction of EGFR degradation at >10 nM measured after 48 hrs by Western blot assay; type: cell-based; conditions: dose nM >10, time 48.0 hrs; how it was run: as §2
[9] = test system: Protein cereblon/Epidermal growth factor receptor (Homo sapiens), P00533+Q96SW2 [L858R,T790M]; assay: Protac activity at CRBN/EGFR L858R/T790M mutant in human NCI-H1975 cells assessed as induction of EGFR degradation at 30 nM measured after 16 hrs by Western blot assay; type: cell-based; how it was run: as §2
[10] = test system: Protein cereblon/Epidermal growth factor receptor (Homo sapiens), P00533+Q96SW2 [L858R,T790M]; assay: Protac activity at CRBN/EGFR L858R/T790M mutant in human NCI-H1975 cells assessed as induction of EGFR degradation measured after 48 hrs by Western blot assay; type: cell-based; conditions: dose 30-500 nM; how it was run: as §2
[11] = test system: Protein cereblon/Epidermal growth factor receptor (Homo sapiens), P00533+Q96SW2 [UNDEFINED MUTATION]; assay: Protac activity at CRBN/EGFR exon19 deletion/T790M mutant in human PC-9 cells transfected with BRCA1 assessed as induction of EGFR degradation at 1 to 1000 nM measured after 48 hrs by Western blot assay; type: cell-based; conditions: dose 1-1000 nM; how it was run: as §2
[12] = test system: NCI-H1975; assay: Cell cycle arrest in human NCI-H1975 cells expressing EGFR L858R/T790M mutant assessed as increase of cell population in G0/G1 phase at […] measured after 48 hrs by RNaseA/propidium iodide staining based flow cytometry; type: functional; conditions: dose lower 0.03 nM
How it was run: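 H1975 cells (1 × 10⁵/well, 6-well plates) treated one day after seeding at the indicated concentrations for 48 h. Washed in cold PBS, fixed in cold ethanol at −20 °C for over 24 h, then stained with PI/RNase for 30 min at 37 °C in the dark. Phase distribution measured by flow cytometry.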

[13] = test system: NCI-H1975; assay: Antimigratory activity in human NCI-H1975 cells expressing EGFR L858R/T790M mutant at 300 to 500 nM measured after 24 hrs by wound healing assay; type: functional, cell-based; conditions: dose 300-500 nM
How it was run: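 H1975 cells seeded in 24-well plates, scratched at confluence with a pipette tip 24 h later and washed three times with PBS. Then incubated with degrader at 300 or 500 nM. Six photos per well taken at set time points, and the uncovered wound area quantified.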

[14] = test system: NCI-H1975; assay: Inhibition of cell invasion in human NCI-H1975 cells expressing EGFR L858R/T790M mutant assessed at 500 nM measured after 18 hrs by transwell assay; type: functional; design: scale not given: the % may be the effect or the level left
How it was run: (§3)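 GFP-expressing H1975 cells were trypsinised and resuspended in serum-free medium containing compound. Seeded into Matrigel-coated transwell inserts (8 µm pores) above RPMI 1640 full growth medium, at 37 °C and 5% CO₂. Invaded cells imaged by fluorescence microscopy in five random fields per insert and counted. Three independent repeats.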

[15] = test system: NCI-H1975; assay: Inhibition of cell invasion in human NCI-H1975 cells expressing EGFR L858R/T790M mutant assessed at 500 nM measured after 42 hrs by transwell assay; type: functional; design: scale not given: the % may be the effect or the level left; how it was run: as §3
[16] = test system: Protein cereblon/Epidermal growth factor receptor (Homo sapiens), P00533+Q96SW2 [L858R,T790M]; assay: Protac activity at CRBN/EGFR L858R/T790M mutant in human NCI-H1975 cells assessed as induction of EGFR degradation at 0.3 uM pre-incubated for 2 hrs in the presence of Bafilomycin A1 and measured after 16 hrs by Western blot assay; type: cell-based; conditions: time 18.0 hrs
[17] = test system: NCI-H1975; assay: Induction of apoptosis in human NCI-H1975 cells expressing EGFR L858R/T790M mutant assessed as increase in number of apoptotic cells measured after 72 hrs by Annexin-V/FITC staining based flow cytometry method; type: functional, cell-based
How it was run: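 H1975 cells (8 × 10⁴/well, 12-well plates) treated one day after seeding at graded concentrations for 72 h. Collected, stained with Annexin V-FITC, and apoptosis measured by flow cytometry.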

[18] = test system: Protein cereblon/Epidermal growth factor receptor (Homo sapiens), P00533+Q96SW2 [L858R,T790M]; assay: Protac activity at CRBN/EGFR L858R/T790M mutant in human NCI-H1975 cells assessed as increase in cell doubling time at 100 to 300 nM measured after 4 days by […] staining based fluorescence assay; conditions: dose 100-300 nM, time 4.0 day
[19] = test system: Protein cereblon/Epidermal growth factor receptor (Homo sapiens), P00533+Q96SW2 [L858R,T790M]; assay: Protac activity at CRBN/EGFR L858R/T790M mutant in human NCI-H1975 cells assessed as induction of EGFR degradation at 50 nM measured after 16 hrs by Western blot assay; type: cell-based; how it was run: as §2
[20] = target: T1, Protein cereblon/Epidermal growth factor receptor; assay: Protac activity at CRBN/EGFR in human PC-9 cells assessed as induction of EGFR degradation by Western blot assay relative to control; type: cell-based
How it was run: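 PC9 cells (EGFR Ex19del) seeded at 1–3 × 10⁵/well in 12-well plates and treated the next day with graded degrader concentrations for 48 h. Lysed in RIPA buffer with protease inhibitors, 15 µg protein resolved on 8% SDS-PAGE, and EGFR detected by immunoblot with ECL. DC50 estimated from blots; experiments repeated more than 3 times.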

C=CC(=O)Nc1cc2c(Nc3ccc(F)c(Cl)c3)ncnc2cc1OCCCN1CCN(C(=O)CCCCCCNc2cccc3c2C(=O)N(C2CCC(=O)NC2=O)C3=O)CC1 (centres undefined)
pIC50 [1]: 7.58
pIC50 [2]: < 5.00
pIC50 [3]: < 5.00
Activity [4]: Active
DC50 [5]: 30 nM
DC50 [6]: Not Active
DC50 [7]: 100 nM
Activity [8]: Dose-Dependent Effect
Activity [9]: Active
Activity [10]: Dose-Dependent Effect
Activity [11]: inactive
Activity [12]: Active
Activity [13]: Active
Activity [14]: 38%
Activity [15]: 40%
Activity [16]: inactive
Activity [17]: Active
Activity [18]: Active

C=CC(=O)Nc1cc2c(Nc3ccc(F)c(Cl)c3)ncnc2cc1OCCCN1CCN(C(=O)CCCCCNc2cccc3c2C(=O)N(C2CCC(=O)NC2=O)C3=O)CC1 (centres undefined)
pIC50 [1]: 7.66
pIC50 [2]: < 5.00
pIC50 [3]: < 5.00
Activity [4]: Active
DC50 [5]: 100 nM
DC50 [6]: Not Active
DC50 [7]: 100 nM
Activity [8]: Dose-Dependent Effect
Activity [19]: Active
Activity [10]: Dose-Dependent Effect
Activity [11]: inactive
Activity [12]: Active
Activity [16]: inactive
Activity [17]: Active
%max [20]: 40%
Activity [18]: Active
